# Laboratory results taken from ChEMBL document CHEMBL1154186, “Synthesis, kinase inhibitory potencies, and in vitro antiproliferative evaluation of new Pim kinase inhibitors” (J Med Chem, 2009).
# Key:
# [1] = molecular target: Mitogen-activated protein kinase 11 (Homo sapiens) (UniProt Q15759); assay: Inhibition of P38beta assessed as residual enzyme activity at 10 uM relative to untreated control
# In short: (§1)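 Kinases of human origin, except CK1δ, which is rat. Run in 50 mM Tris/HCl pH 7.5, 0.1 mM EGTA, 0.1% 2-mercaptoethanol and 10 mM Mg acetate, with [γ-33P]ATP at 20 µM, 30 min at 21 °C. Acid-stopped and captured on P81 filters. Compound tested at 10 µM; residual % of uninhibited control, duplicate determinations.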
# [2] = molecular target: T1, Mitogen-activated protein kinase 15 (Homo sapiens) (UniProt Q8TD08); assay: Inhibition of ERK8 assessed as residual enzyme activity at 10 uM relative to untreated control
# T1 sequence (whole entry): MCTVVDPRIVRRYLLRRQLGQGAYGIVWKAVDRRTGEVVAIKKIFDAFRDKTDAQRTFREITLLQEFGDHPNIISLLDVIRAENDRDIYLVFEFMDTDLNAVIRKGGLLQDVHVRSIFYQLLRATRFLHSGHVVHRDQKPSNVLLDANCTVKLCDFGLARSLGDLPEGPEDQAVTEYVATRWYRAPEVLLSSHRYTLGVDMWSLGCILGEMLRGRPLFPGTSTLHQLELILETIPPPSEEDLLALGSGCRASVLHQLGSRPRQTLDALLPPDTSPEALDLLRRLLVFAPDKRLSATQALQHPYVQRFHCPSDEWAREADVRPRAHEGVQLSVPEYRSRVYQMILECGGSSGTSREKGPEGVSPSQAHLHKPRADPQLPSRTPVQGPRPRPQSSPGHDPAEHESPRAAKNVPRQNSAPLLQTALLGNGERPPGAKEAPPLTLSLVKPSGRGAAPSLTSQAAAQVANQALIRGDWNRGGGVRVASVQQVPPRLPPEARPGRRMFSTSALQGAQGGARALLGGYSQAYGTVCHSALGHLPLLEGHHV
# In short: (§2)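 Radiometric filter-binding assay at 21 °C for 30 min. Mix: 50 mM Tris/HCl pH 7.5, 0.1 mM EGTA, 0.1% 2-mercaptoethanol, 10 mM Mg acetate and [γ-33P]ATP (800 cpm/pmol) at 5 µM. Stopped with orthophosphoric acid and spotted on P81. Compound at 10 µM; activity given as % remaining versus no-inhibitor control, duplicates. Kinases human full-length unless noted.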
# [3] = molecular target: Serine/threonine-protein kinase PAK 4 (Homo sapiens) (UniProt O96013); assay: Inhibition of PAK4 assessed as residual enzyme activity at 10 uM relative to untreated control; in short: as §2
# [4] = molecular target: Tyrosine-protein kinase CSK (Homo sapiens) (UniProt P41240); assay: Inhibition of CSK assessed as residual enzyme activity at 10 uM relative to untreated control; in short: as §1
# [5] = molecular target: Ribosomal protein S6 kinase alpha-3 (Homo sapiens) (UniProt P51812); assay: Inhibition of RSK2 assessed as residual enzyme activity at 10 uM relative to untreated control
# [6] = Inhibition of PKA assessed as residual enzyme activity at 10 uM relative to untreated control
# In short: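 PKA (5-20 m-units) was assayed in 8 mM Mops pH 7.5 and 0.2 mM EDTA, with LRRASLG at 300 µM and [γ-33P]ATP at 20 µM plus 10 mM Mg acetate, 30 min at 21 °C, then P81 filter capture. Compound at 10 µM; % residual activity versus uninhibited control, duplicates.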
# [7] = molecular target: T2, Serine/threonine-protein kinase D1 (Homo sapiens) (UniProt Q15139); assay: Inhibition of PKD1 assessed as residual enzyme activity at 10 uM relative to untreated control
# T2 sequence (whole entry): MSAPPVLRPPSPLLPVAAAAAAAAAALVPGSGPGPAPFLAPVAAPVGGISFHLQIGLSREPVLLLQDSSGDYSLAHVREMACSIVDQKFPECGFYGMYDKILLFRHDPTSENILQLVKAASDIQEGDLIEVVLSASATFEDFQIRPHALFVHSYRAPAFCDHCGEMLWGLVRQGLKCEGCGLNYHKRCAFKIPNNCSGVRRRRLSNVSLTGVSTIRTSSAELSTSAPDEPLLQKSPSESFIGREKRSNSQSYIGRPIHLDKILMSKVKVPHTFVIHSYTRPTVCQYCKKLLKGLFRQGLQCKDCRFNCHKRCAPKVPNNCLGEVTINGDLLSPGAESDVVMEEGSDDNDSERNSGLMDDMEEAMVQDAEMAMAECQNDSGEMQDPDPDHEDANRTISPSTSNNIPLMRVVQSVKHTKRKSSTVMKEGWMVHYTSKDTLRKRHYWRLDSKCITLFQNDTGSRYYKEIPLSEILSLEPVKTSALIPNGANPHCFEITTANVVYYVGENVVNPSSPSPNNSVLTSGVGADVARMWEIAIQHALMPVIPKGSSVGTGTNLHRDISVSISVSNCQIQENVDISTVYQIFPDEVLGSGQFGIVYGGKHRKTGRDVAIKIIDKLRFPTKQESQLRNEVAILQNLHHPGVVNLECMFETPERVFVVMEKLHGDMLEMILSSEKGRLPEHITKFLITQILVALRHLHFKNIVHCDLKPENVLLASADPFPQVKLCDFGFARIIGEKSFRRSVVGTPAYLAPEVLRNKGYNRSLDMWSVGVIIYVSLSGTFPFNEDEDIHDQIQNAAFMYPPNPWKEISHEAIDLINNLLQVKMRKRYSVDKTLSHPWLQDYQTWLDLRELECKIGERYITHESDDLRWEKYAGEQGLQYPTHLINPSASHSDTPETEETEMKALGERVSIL
# [8] = molecular target: MAP kinase-activated protein kinase 2 (Homo sapiens) (UniProt P49137); assay: Inhibition of MAPKAPK2 assessed as residual enzyme activity at 10 uM relative to untreated control; in short: as §1
# [9] = molecular target: T3, MAP kinase-activated protein kinase 5 (Homo sapiens) (UniProt Q8IW41); assay: Inhibition of PRAK assessed as residual enzyme activity at 10 uM relative to untreated control
# T3 sequence (whole entry): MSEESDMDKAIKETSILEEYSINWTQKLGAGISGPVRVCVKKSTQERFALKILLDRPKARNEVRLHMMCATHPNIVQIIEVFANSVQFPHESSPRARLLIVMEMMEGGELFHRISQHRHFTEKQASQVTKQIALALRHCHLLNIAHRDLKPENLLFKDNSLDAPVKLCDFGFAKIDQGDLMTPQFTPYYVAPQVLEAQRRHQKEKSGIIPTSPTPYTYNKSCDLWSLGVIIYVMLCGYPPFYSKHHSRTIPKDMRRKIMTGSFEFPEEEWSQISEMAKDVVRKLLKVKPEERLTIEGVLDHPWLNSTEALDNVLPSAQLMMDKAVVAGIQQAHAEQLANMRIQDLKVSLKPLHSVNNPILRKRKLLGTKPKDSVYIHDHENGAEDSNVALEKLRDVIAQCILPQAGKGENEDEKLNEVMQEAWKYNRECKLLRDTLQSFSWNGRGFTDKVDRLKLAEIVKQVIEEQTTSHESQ
# [10] = system: ROCK2 (Rattus norvegicus); assay: Inhibition of ROCK2 assessed as residual enzyme activity at 10 uM relative to untreated control
# Mitogen-activated protein kinase 11 (Homo sapiens), sequence (Q15759 whole entry): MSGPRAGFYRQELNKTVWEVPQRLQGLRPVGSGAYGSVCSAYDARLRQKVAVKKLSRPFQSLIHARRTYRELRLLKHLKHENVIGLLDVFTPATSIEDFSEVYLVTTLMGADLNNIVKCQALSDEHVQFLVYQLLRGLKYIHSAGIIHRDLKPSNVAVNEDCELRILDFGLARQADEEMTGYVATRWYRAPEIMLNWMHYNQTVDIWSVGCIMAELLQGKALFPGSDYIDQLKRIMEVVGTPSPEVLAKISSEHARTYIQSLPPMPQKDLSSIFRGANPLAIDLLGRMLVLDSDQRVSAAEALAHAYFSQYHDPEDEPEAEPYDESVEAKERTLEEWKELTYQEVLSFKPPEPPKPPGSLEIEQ
# Tyrosine-protein kinase CSK (Homo sapiens), sequence (P41240 2-450 limits assumed): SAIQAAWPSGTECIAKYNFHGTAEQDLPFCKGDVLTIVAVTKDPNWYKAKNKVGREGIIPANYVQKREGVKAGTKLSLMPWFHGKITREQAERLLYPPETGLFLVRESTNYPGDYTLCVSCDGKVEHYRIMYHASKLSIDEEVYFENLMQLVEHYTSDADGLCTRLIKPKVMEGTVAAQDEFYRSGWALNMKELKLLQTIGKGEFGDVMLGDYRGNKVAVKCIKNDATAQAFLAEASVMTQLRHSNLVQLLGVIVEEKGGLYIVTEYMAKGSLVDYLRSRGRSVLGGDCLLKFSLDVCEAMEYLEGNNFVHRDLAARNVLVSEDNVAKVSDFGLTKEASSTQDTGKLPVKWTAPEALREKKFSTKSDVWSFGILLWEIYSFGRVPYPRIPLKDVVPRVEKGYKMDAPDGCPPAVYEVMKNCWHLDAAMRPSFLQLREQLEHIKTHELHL
# Serine/threonine-protein kinase PAK 4 (Homo sapiens), sequence (O96013 whole entry, looked up): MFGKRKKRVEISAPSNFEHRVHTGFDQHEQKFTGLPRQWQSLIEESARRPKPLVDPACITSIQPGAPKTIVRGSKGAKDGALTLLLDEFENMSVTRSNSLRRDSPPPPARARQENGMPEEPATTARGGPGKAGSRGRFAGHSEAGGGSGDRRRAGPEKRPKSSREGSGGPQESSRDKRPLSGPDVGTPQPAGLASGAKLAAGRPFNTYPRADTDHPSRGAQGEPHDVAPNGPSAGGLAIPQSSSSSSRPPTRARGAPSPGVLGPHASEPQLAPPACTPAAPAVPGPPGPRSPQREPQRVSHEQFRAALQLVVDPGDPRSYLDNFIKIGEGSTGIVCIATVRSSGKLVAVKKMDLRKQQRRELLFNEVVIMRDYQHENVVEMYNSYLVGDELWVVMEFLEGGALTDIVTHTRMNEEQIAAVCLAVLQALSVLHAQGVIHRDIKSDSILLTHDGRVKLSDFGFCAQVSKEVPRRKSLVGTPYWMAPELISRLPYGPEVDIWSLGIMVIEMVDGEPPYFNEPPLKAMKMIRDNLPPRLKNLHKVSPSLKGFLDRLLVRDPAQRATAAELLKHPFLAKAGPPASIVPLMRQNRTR
# Ribosomal protein S6 kinase alpha-3 (Homo sapiens), sequence (P51812 whole entry): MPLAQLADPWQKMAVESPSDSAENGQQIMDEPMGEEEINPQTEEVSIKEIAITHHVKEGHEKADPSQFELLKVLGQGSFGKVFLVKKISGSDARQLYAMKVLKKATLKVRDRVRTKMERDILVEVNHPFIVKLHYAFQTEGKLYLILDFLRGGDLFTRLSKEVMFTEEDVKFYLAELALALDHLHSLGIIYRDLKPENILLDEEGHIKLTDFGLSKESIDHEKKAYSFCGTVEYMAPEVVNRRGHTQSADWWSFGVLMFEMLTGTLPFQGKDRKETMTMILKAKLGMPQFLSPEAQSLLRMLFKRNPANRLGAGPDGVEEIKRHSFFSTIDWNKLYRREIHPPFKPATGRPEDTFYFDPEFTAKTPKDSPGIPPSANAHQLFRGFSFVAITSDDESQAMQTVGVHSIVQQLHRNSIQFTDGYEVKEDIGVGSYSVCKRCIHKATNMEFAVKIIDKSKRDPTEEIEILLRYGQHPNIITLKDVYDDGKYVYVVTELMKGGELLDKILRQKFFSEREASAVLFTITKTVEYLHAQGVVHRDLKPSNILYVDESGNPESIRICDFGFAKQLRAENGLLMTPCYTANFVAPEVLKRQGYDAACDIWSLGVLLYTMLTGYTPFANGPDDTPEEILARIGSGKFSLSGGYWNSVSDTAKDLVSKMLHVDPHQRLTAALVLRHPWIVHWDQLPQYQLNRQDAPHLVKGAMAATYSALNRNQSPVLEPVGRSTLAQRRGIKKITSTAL
# MAP kinase-activated protein kinase 2 (Homo sapiens), sequence (P49137 whole entry, looked up): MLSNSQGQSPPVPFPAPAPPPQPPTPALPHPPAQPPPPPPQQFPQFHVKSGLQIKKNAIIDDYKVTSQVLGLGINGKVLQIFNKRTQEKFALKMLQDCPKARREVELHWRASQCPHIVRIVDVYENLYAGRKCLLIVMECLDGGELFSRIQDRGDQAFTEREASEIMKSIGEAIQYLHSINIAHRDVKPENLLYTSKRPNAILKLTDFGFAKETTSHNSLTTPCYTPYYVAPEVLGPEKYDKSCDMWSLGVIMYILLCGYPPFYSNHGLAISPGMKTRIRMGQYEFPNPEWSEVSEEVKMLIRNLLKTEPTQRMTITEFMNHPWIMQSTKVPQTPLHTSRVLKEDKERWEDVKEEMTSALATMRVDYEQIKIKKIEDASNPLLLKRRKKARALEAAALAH
Compound,Activity [1],Activity [2],Activity [3],Activity [4],Activity [5],Activity [6],Activity [7],Activity [8],Activity [9],Activity [10]
O=Cc1c[nH]c2c1ccc1c3ccccc3[nH]c12,80%,20%,88%,74%,77%,60%,28%,84%,72%,
O=Cc1c[nH]c2ccc3c4ccccc4[nH]c3c12,96%,112%,88%,87%,78%,83%,87%,95%,114%,86%
c1ccc2c(c1)[nH]c1c2ccc2cc[nH]c21,100%,55%,84%,98%,99%,95%,83%,118%,97%,86%
c1ccc2c(c1)[nH]c1c3cc[nH]c3ccc21,91%,47%,84%,72%,107%,96%,71%,95%,114%,89%
